Results from article PMC8399557 (Journal of medicinal chemistry, 2020).

How the values were obtained:
Assay type in all cases: physicochemical
[1] = Optical properties; conditions: for Abs (nm) / Em (nm) / Extinction Coefficient (cm^−1M^−1) / Stokes Shift (nm): in methanol; for Quantum yield (%, in Methanol): quinine bisulfate as the reference
[2] = Solvolytic stability of difluoro-dioxaborinins by 19F NMR in water/DMSO; conditions: for relative solvolytic stability (in words): comparison among Figure 2 / Table 1 compounds, 10% water/90% DMSO; for Stability (t1/2, h) 10% H2O/90% DMSO / Stability (t1/2, h) 90% H2O/10% DMSO: solvolysis half-life, 19F NMR, 25 °C; for Stability (t1/2, h) 10% H2O/90% DMSO: 10% H2O/90% DMSO (5.55 M H2O); for times more resistant to solvolysis than 1: in 50 M H2O; for Stability (t1/2, h) 90% H2O/10% DMSO: 90% H2O/10% DMSO (50 M H2O); for Fold increase in stability (90% to 10% H2O): solvolysis in 5.5 M H2O vs. 50 M H2O; for fold more rapid solvolysis than 5: determined in 5.55 M H2O
Outline: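 Test compound was held in 10% or 90% aqueous DMSO, with aqueous portions in 1X PBS (pH 7.4, 10 mM), and 19F NMR spectra were integrated over time. The fraction of 19F on the test compound was taken as its integral divided by the sum of all fluoride integrals. Fractions versus time were fitted to P = exp(−k*t), and half-lives were derived from k.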

[3] = Water solubility judged by silica TLC with water as the mobile phase

Row | Structure (SMILES) | Abs (nm) [1] | Em (nm) [1] | Extinction Coefficient (cm^−1M^−1) [1] | Stokes Shift (nm) [1] | solvolysis half-life compared with F-18 nuclear decay half-life ([2]; Table 1 conditions) | relative solvolytic stability (in words) [2] | Stability (t1/2, h) 10% H2O/90% DMSO [2] | water solubility (in words) [3] | times more resistant to solvolysis than 1 [2] | Stability (t1/2, h) 90% H2O/10% DMSO [2] | Fold increase in stability (90% to 10% H2O) [2] | Quantum yield (%, in Methanol) [1] | fold more rapid solvolysis than 5 [2] | solvolysis in the absence of water ([2]; 100% DMSO) | fraction decomposed at 110 min (one F-18 half-life) post i.v. injection ([2]; assuming the in vitro solvolysis rate translates in vivo)
1 | CC1=CC(c2ccccc2)=[O+][B-](F)(F)O1 [Compound 14, 2,2-Difluoro-4-methyl-6-phenyl-2H-1λ^3,3,2λ^4-dioxaborinine] | 325 nm | 328 nm | 19,800 cm^−1M^−1 | 3 nm | > 1.83 h | least stable | 4.46 ± 0.05 h | – | – | – | – | – | – | – | –
2 | CC1=C2CCCCC2=[O+][B-](F)(F)O1 [Compound 15, 2,2-Difluoro-4-methyl-5,6,7,8-tetrahydro-2H-1λ^3,2λ^4-benzo[e][1,3,2]dioxaborinine] | 303 nm | 307 nm | 12,000 cm^−1M^−1 | 4 nm | – | – | 33.7 ± 1.1 h | water solubility that allowed them to be resolved on silica TLC with water as the mobile phase | 2.5 times | 6.75 ± 0.19 h | 5.0 fold | – | – | – | –
3 | COc1cc(/C=C/C2=CC(/C=C/c3ccc(OC(=O)c4c(F)cc(F)cc4F)c(OC)c3)=[O+][B-](F)(F)O2)ccc1OC(=O)c1c(F)cc(F)cc1F [Compound 9, ((1E,1′E)-(2,2-difluoro-2H-1λ^3,3,2λ^4-dioxaborinine-4,6-diyl)bis(ethene-2,1-diyl))bis(2-methoxy-4,1-phenylene) bis(2,4,6-trifluorobenzoate)] | 430 nm | 512 nm | 50,800 cm^−1M^−1 | 82 nm | – | – | 11.9 ± 0.4 h | – | – | – | – | 3.0% | 33 fold | – | –
4 | CCC1=C(C)O[B-](F)(F)[O+]=C1C [Compound 3, 5-Ethyl-2,2-difluoro-4,6-dimethyl-2H-1λ^3,3,2λ^4-dioxaborinine] | 303 nm | 306 nm | 12,000 cm^−1M^−1 | 3 nm | – | – | 53.9 ± 1.5 h | water solubility that allowed them to be resolved on silica TLC with water as the mobile phase | 5.6 times | 15.2 ± 0.5 h | 3.5 fold | – | – | – | –
5 | CCOC(=O)CCC1=C(C)O[B-](F)(F)[O+]=C1C [Compound 6, Ethyl 3-(2,2-difluoro-4,6-dimethyl-2H-1λ^3,3,2λ^4-dioxaborinin-5-yl)propanoate] | 301 nm | 307 nm | 12,600 cm^−1M^−1 | 6 nm | – | – | 24.6 ± 0.5 h | water solubility that allowed them to be resolved on silica TLC with water as the mobile phase | 1.9 times | 5.19 ± 0.15 h | 4.7 fold | – | – | – | –
6 | COc1cc(/C=C/C2=CC(/C=C/c3ccc(OC(=O)CCN4C(=O)C=CC4=O)c(OC)c3)=[O+][B-](F)(F)O2)ccc1OC(=O)CCN1C(=O)C=CC1=O [Compound 10, ((1E,1′E)-(2,2-difluoro-2H-1λ^3,3,2λ^4-dioxaborinine-4,6-diyl)bis(ethene-2,1-diyl))bis(2-methoxy-4,1-phenylene) bis(3-(2,5-dioxo-2,5-dihydro-1H-pyrrol-1-yl)propanoate)] | 434 nm | 509 nm | 54,000 cm^−1M^−1 | 75 nm | – | – | 16.0 ± 0.2 h | – | – | – | – | 3.1% | 24 fold | – | –
7 | CC1=[O+][B-](F)(F)OC(C)=C1C [Compound 2, 2,2-Difluoro-4,5,6-trimethyl-2H-1λ^3,3,2λ^4-dioxaborinine] | 303 nm | 307 nm | 12,200 cm^−1M^−1 | 4 nm | – | – | 53.9 ± 1.1 h | water solubility that allowed them to be resolved on silica TLC with water as the mobile phase | 6.2 times | 17.1 ± 0.7 h | 3.2 fold | – | – | – | –
8 | CC1=CC(C)=[O+][B-](F)(F)O1 [Compound 1, 2,2-Difluoro-4,6-dimethyl-2H-1λ^3,3,2λ^4-dioxaborinine] | 279 nm | 305 nm | 9,180 cm^−1M^−1 | 26 nm | – | second most rapid difluoro-dioxaborinin to undergo aqueous solvolysis | 7.63 ± 0.18 h | water solubility that allowed them to be resolved on silica TLC with water as the mobile phase | – | 2.73 ± 0.02 h | 2.8 fold | – | – | not observed | 37%
